Laboratory results taken from ChEMBL document CHEMBL2396616, “Development and characterization of a promising fluorine-18 labelled radiopharmaceutical for in vivo imaging of fatty acid amide hydrolase” (Bioorg Med Chem, 2013).

Assays:
[1] = biological target: T1, Fatty-acid amide hydrolase 1 (Rattus norvegicus, UniProt P97612); assay: Inhibition of FAAH in rat brain homogenates using [3H]anandamide as substrate preincubated for 60 mins by liquid scintillation spectroscopy
T1 sequence (P97612 whole entry): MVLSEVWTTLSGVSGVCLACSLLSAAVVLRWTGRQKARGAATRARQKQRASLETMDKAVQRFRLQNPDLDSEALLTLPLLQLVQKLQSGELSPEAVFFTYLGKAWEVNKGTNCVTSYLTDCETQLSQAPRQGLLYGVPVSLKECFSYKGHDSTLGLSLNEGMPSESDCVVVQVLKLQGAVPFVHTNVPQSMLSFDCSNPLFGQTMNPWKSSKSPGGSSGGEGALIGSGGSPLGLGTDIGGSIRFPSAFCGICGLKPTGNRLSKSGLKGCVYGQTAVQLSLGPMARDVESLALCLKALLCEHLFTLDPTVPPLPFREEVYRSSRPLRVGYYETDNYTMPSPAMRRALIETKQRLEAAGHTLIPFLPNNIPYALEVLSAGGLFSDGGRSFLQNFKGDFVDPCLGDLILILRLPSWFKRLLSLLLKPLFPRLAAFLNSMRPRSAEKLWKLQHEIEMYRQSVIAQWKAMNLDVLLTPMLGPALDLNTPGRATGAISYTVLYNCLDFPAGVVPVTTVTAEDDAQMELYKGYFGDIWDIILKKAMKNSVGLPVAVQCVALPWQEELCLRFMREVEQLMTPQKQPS

[2] = Drug uptake in Sprague-Dawley rat cerebellar cortex at 0.7 to 0.8 nmol/kg, iv after 40 mins by autoradiography analysis in presence of FAAH inhibitor PF-04457845; type: ADME, organism-based; details: in vivo
In short: (§1)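 Male Sprague-Dawley rats (310–330 g) got 45–55 MBq radiotracer (0.7–0.8 nmol/kg) by tail vein. Pretreated 40 min earlier with vehicle (5% Tween80/saline) or PF-04457845 0.5 mg/kg ip. Killed 40 min post-injection. Brains frozen, cut into 20-μm coronal sections at −20°C, dried, exposed to film for 6 days.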

[3] = Drug uptake in Sprague-Dawley rat amygdaloid nuclei at 0.7 to 0.8 nmol/kg, iv after 40 mins by autoradiography analysis in presence of FAAH inhibitor PF-04457845; type: ADME, organism-based; details: in vivo; in short: as §1
[4] = Drug uptake in Sprague-Dawley rat thalamic nuclei at 0.7 to 0.8 nmol/kg, iv after 40 mins by autoradiography analysis in presence of FAAH inhibitor PF-04457845; type: ADME, organism-based; details: in vivo; in short: as §1
Cortex [5] = assay: Drug uptake in Sprague-Dawley rat cerebellar cortex at 0.7 to 0.8 nmol/kg, iv after 40 mins by autoradiography analysis; type: ADME, organism-based; details: in vivo; in short: as §1
[6] = Drug uptake in Sprague-Dawley rat amygdaloid nuclei at 0.7 to 0.8 nmol/kg, iv after 40 mins by autoradiography analysis; type: ADME, organism-based; details: in vivo; in short: as §1
[7] = Drug uptake in Sprague-Dawley rat thalamic nuclei at 0.7 to 0.8 nmol/kg, iv after 40 mins by autoradiography analysis; type: ADME, organism-based; details: in vivo; in short: as §1
Hippocampus [8] = assay: Drug uptake in Sprague-Dawley rat hippocampus at 0.7 to 0.8 nmol/kg, iv after 40 mins by autoradiography analysis; type: ADME, organism-based; details: in vivo; in short: as §1
Cortex [9] = assay: Drug uptake in Sprague-Dawley rat cortex at 0.7 to 0.8 nmol/kg, iv after 40 mins by autoradiography analysis in presence of FAAH inhibitor PF-04457845; type: ADME, organism-based; details: in vivo; in short: as §1
Cortex [10] = assay: Drug uptake in Sprague-Dawley rat cortex at 0.7 to 0.8 nmol/kg, iv after 40 mins by autoradiography analysis; type: ADME, organism-based; details: in vivo; in short: as §1
Hippocampus [11] = assay: Drug uptake in Sprague-Dawley rat hippocampus at 0.7 to 0.8 nmol/kg, iv after 40 mins by autoradiography analysis in presence of FAAH inhibitor PF-04457845; type: ADME, organism-based; details: in vivo; in short: as §1
[12] = Drug metabolism in human plasma after 30 mins; type: ADME, cell-free; details: read-out: Drug metabolism
In short: (§2)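 Radiotracer incubated in vitro in rat or human plasma for 30 min at ambient temperature. Decomposition assessed by radio-HPLC.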

[13] = Drug metabolism in rat brain after 10 mins; type: ADME, tissue-based; details: read-out: Drug metabolism
In short: (§3)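 Rats given radiotracer iv, killed at 10 min. Trunk blood taken into heparin, plasma separated and acidified with 10% v/v acetic acid. Plasma and brain homogenate extracts analysed directly by reverse-phase radio-HPLC for parent vs metabolites.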

Plasma [14] = assay: Drug metabolism in rat plasma after 30 mins; type: ADME, cell-free; details: 0.5 h; in short: as §2
Plasma [15] = assay: Drug metabolism in rat plasma after 10 mins; type: ADME, cell-free; in short: as §3
[16] = Irreversible biodistribution in iv dosed rat brain parenchyma after 40 mins by gamma counting; type: ADME, organism-based; details: in vivo
In short: (§4)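 After tail-vein radiotracer, rats (n=4–6/group) killed at 2, 10 or 40 min. Whole brain rinsed in saline and homogenised in cold 80% acetonitrile/0.01% aq HCl. Centrifuged and extracted three times in total. Pooled supernatant (unbound) and pellet (bound) counted separately. […] Mean ± SD.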

[17] = Irreversible biodistribution in iv dosed rat brain parenchyma after 2 to 40 mins by gamma counting in presence of FAAH inhibitor URB597; type: ADME, organism-based; details: in vivo; in short: as §4
[18] = Irreversible biodistribution in iv dosed rat brain parenchyma after 10 mins by gamma counting; type: ADME, organism-based; details: in vivo; in short: as §4
[19] = Irreversible biodistribution in iv dosed rat brain parenchyma after 2 mins by gamma counting; type: ADME, organism-based; details: in vivo; in short: as §4
Brain [20] = assay: Biodistribution in rat brain at < 1 nmol/kg, iv after 2 to 40 mins by gamma counting in presence of FAAH inhibitor PF-04457845; type: ADME, organism-based; details: in vivo
In short: (§5)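 [18F]radiotracer, 3–4 MBq (0.2–1 nmol/kg), given by tail vein in 0.3 mL 10% ethanol/citrate buffer pH 6 to restrained conscious rats. Decapitation at set times. Regions excised, blotted, weighed. Gamma counting decay-corrected to injection against injected-dose standards. Reported as SUV (%ID/g […] body weight kg), mean ± SD, n=4/group. Blocked groups vs vehicle by Student's t test.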

Brain [21] = assay: Biodistribution in rat brain at < 1 nmol/kg, iv after 2 to 40 mins by gamma counting in presence of FAAH inhibitor URB597; type: ADME, organism-based; details: in vivo; in short: as §5
Hypothalamus [22] = assay: Biodistribution in rat brain hypothalamus at < 1 nmol/kg, iv after 2 mins by gamma counting; type: ADME, organism-based; details: in vivo; in short: as §5
Hypothalamus [23] = assay: Biodistribution in rat brain hypothalamus at < 1 nmol/kg, iv after 40 mins by gamma counting; type: ADME, organism-based; details: in vivo; in short: as §5
Cortex [24] = assay: Biodistribution in rat brain cortex at < 1 nmol/kg, iv after 40 mins by gamma counting; type: ADME, organism-based; details: in vivo; in short: as §5
Cortex [25] = assay: Biodistribution in rat brain cortex at < 1 nmol/kg, iv after 2 mins by gamma counting; type: ADME, organism-based; details: in vivo; in short: as §5

Compound: O=C(NCCCCCF)Oc1cccc(C2=NCCO2)c1
- IC50 [1]: 820 pM

Compound: O=C(NCCCCC[18F])Oc1cccc(C2=NCCO2)c1
- Drug uptake [2]: Not Active
- Drug uptake [3]: Not Active
- Drug uptake [4]: Not Active
- Drug uptake (Cortex [5]): Active
- Drug uptake [6]: Active
- Drug uptake [7]: Active
- Drug uptake (Hippocampus [8]): Active
- Drug uptake (Cortex [9]): Not Active
- Drug uptake (Cortex [10]): Active
- Drug uptake (Hippocampus [11]): Not Active
- metabolised at 0.5 h [12]: < 5%
- metabolised at 10 min [13]: 50%
- Drug metabolism (Plasma [14]): > 50%
- Drug metabolism (Plasma [15]): > 95%
- Drug uptake [16]: 90%
- Drug uptake [17]: 24%
- Drug uptake [18]: 94%
- Drug uptake [19]: 91%
- Drug uptake (Brain [20]): Not Active
- Drug uptake (Brain [21]): Not Active
- SUV (Hypothalamus [22]): 1.74
- SUV (Hypothalamus [23]): 1.59
- SUV (Cortex [24]): 4.55
- SUV (Cortex [25]): 3.9
